# Bioassay records (PubChem)
# CHT block: inhibits the human high affinity choline transporter | AID 488975 | actives 0.86% (n = 310,000) | CHT-expressing cells, membrane potential dye, choline response; hits give low values | B-score at 10 µM;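 active = B-score over 3 SD under the library average, and starting fluorescence ratio not unusually high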;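 also: choline stimulus applied at its EC90 after an EC20 pre-addition; B-score computed on integrated fluorescence ratio after choline addition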
# Target sequence (Q9GZV3 whole entry, looked up): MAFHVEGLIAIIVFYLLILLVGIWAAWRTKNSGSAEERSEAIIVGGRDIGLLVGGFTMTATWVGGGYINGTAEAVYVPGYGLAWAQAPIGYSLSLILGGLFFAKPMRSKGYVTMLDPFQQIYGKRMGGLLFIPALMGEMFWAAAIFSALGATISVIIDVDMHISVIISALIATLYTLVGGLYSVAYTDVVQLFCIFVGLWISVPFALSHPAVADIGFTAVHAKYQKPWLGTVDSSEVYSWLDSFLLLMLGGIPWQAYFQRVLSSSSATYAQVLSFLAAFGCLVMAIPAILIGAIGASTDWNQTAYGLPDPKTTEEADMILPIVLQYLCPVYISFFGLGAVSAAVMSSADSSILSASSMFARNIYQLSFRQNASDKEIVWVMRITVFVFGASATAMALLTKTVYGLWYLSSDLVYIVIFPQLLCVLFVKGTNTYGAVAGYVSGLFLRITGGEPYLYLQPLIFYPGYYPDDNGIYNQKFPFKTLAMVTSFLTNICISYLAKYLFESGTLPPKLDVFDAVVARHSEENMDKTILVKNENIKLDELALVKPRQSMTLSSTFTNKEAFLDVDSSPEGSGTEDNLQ
# COUP-TFII inh: inhibitors of human COUP-TFII (NR2F2); P24468; HEK293T NGFI-A luciferase reporter, luminescence; inhibition, % at 8.6 µM; actives 0.7% (n = 370,000); AID 686940;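 active = inhibition above a per-plate cutoff, mean inhibition of test wells between control levels plus 3 SD, cut at about 38% in these data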;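 also: cells cotransfected with COUP-TFII expression vector driving the NGFI-A reporter; 0% = median of COUP-TF2 test wells and 100% = reporter-only cells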
# NR2E3 ag-1: activates human NR2E3 receptor | CHO-S Gal4-NCOR/VP16-NR2E3 two-hybrid, luciferase | inhibition of corepressor binding, % at 3.98 µM | actives 0.35% (n = 360,000) | AID 602229;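 active = inhibition above the mean of all tested compounds plus 3 SD, cut at about 70% in these data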;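 also: 0% = DMSO with NR2E3 transfected cells and 100% = cells lacking NR2E3 construct; higher means lower luciferase signal from less NR2E3 corepressor binding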
# NR2E3 ag-2: agonists of human nuclear receptor NR2E3; Q9Y5X4; GST-NR2E3/biotin-RetCOR TR-FRET, 1536-well; inhibition of corepressor binding, % at 4.78 µM; actives 0.12% (n = 320,000); AID 2300;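 active = percent inhibition above the cutoff of mean plus 3 SD of all tested compounds, set per screening campaign, cut at about 20% in these data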;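 also: 0% = DMSO wells and 100% = biotin wells as full block of FRET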
#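 Test system – NR2E3–RetCOR corepressor complex · Quantity – NR2E3 fusion 1.35 nM · Buffer or medium – Tris pH 7.5 · Incubation – Compound–protein incubation for 5 h at 4 °C · Technique – TR-FRET, Eu(K)-anti-GST donor, streptavidin-D2 acceptor, ex 340, em 617/671 nm · Evaluation – percent inhibition of 671/617 nm emission ratio versus biotin and DMSO controls · Plate – 1536-well format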
# CHT allo act: allosterically activates the human high affinity choline transporter; actives 0.49% (n = 310,000); Q9GZV3; AID 488977; CHT-expressing cells, membrane potential dye, choline EC20; hits give high values; LV-AA mutant CHT in HEK293 cells; B-score at 10 µM;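 active = initial fluorescence not abnormally high and integrated response B-score, plate-corrected, over 3 SD above library mean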
# GalR3 antagonist: blocks the human galanin receptor 3. HEK293 GalR3-CNG cAMP membrane potential fluorescence; galR3 body fused to GalR1 C-terminus. inhibition, % at 3 µM. O60755. actives 0.44% (n = 360,000);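 active = inhibition above the screen-wide average plus 3 SD, cut at about 13% in these data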;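 also: forskolin and galanin both at EC90 stimulate the cells; cAMP rise reported by CNG channel membrane potential dye signal; 0% = forskolin plus galanin with DMSO and 100% = forskolin alone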
# NR2E3 ag conf: confirmation of human NR2E3 agonists | shares compounds with NR2E3 ag-1 | CHO-S mammalian two-hybrid NR2E3-NCOR, luciferase luminescence | inhibition, % at 3.98 µM | actives 51% (n = 2,300);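 active = average inhibition above a cutoff equal to the mean inhibition of all tested compounds plus one SD, cut at about 70% in these data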;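 also: 0% = DMSO in NR2E3 cells and 100% = DMSO in cells lacking NR2E3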
# VP16 counter: reduces GAL4-VP16 reporter signal in NR2E3 counterscreen. shares compounds with NR2E3 ag-1. CHO-S GAL4-VP16 luciferase reporter, luminescence. inhibition, % at 3.98 µM. actives 29% (n = 2,300). AID 624379;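 active = mean inhibition above a cutoff equal to the average over all tested compounds plus one standard deviation, cut at about 70% in these data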;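 also: luciferase from a UAS reporter driven by GAL4-VP16 transactivation; 0% = DMSO with VP16-transfected cells and 100% = DMSO with cells lacking VP16; higher means less reporter light so more repression of VP16 activity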
# GalR3 conf: GalR3 (human) antagonism, confirmation. shares compounds with GalR3 antagonist. HEK293 GalR3 CNG cAMP biosensor, membrane potential fluorescence; galR3 fused to GalR1 carboxy tail; challenged with forskolin and galanin at EC90. inhibition, % at 3 µM. actives 59% (n = 1,600);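 active = inhibition above the primary screen's cutoff, the mean inhibition of all screened compounds plus 3 SD, cut at about 13% in these data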;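 also: 0% = forskolin plus galanin and 100% = forskolin alone with DMSO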
# CNG parental: acts as nonspecific agonist in parental HEK-CNG cells. shares compounds with GalR3 antagonist. HEK293-CNG parental cells, cAMP membrane potential fluorescence; normalised: DMSO wells 0%, forskolin wells 100%. activation, % at 3 µM. actives 10% (n = 1,600); in the data active = activation above about 1.3%
# Gal4-VP16 ctr: inhibits VP16 reporter, flagging COUP-TFII antagonist hits. actives 25% (n = 2,500). inhibition, % at 8.5 µM. HEK293 Gal4-VP16 luciferase reporter, luminescence. shares compounds with COUP-TFII inh; in the data active = inhibition above about 13%
# COUP-TFII conf: COUP-TFII (NR2F2) inhibition, confirmation assay; shares compounds with COUP-TFII inh; HEK293 NGFI-A luciferase reporter, luminescence; inhibition, % at 8.5 µM; actives 45% (n = 2,500);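 active = mean inhibition over three repeats above a set limit taken from the earlier primary screen, cut at about 38% in these data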;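 also: 100% = cells given the luciferase reporter alone without the COUP-TF2 vector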
# The depositor's hits bear a star; i = inactive; nt = no result given. Hits are enriched below; roughly 2.3% of the tested compounds scored in any of these assays.
SMILES,CHT block,COUP-TFII inh,NR2E3 ag-1,NR2E3 ag-2,CHT allo act,GalR3 antagonist,NR2E3 ag conf,VP16 counter,Gal4-VP16 ctr,COUP-TFII conf,others
CCC(c1nnnn1-c1ccc2c(c1)OCCO2)N1CCN(c2ccc(F)cc2)CC1 (stereo not given),nt,nt,54,nt,nt,nt,53,48,nt,nt,
O=C(c1ccccc1I)N1CCC(Oc2cccnc2)CC1,nt,17,nt,nt,nt,nt,nt,nt,nt,nt,
COc1ccccc1CNc1ncnc2sccc12,i,62*,100*,-2,i,76*,92*,76*,7,53*,GalR3 conf=104*;CNG parental=1
COc1cccc(CNS(=O)(=O)c2ccc3c(c2)oc(=O)n3C)c1,i,-5,12,-4,i,4,nt,nt,nt,nt,
CCN(CC)c1ccc(/C=C/c2ccc3ccc(OC)cc3[n+]2CC)cc1,i,51*,64,-6,i,-10,98*,77*,20*,67*,
Cc1ccc(C(=O)CCC(=O)N2CCN(c3ccccc3O)CC2)cc1,i,1,49,1,i,-2,36,3,nt,nt,
O=C1C(=O)c2cccnc2-c2ncccc21,nt,103*,72*,nt,nt,-12,89*,39,97*,112*,
CCCCNC(=O)C1CCCN1C(=O)Nc1cc(C)cc(C)c1 (stereo not given),nt,-13,nt,nt,nt,nt,nt,nt,nt,nt,
O=C1N[C@H](Cc2ccccc2)COC(=O)[C@H](Cc2ccc(F)cc2)C/C=C\C[C@H]1CC(=O)N(CCO)Cc1ccccc1,nt,9,62,nt,nt,-11,63,16,nt,nt,
CC1Sc2ccc(S(=O)(=O)N3CCC(C(=O)Nc4ccc(Cl)cc4)CC3)cc2NC1=O (stereo not given),i,66*,103*,-2,i,11,94*,75*,16*,73*,
CCC(C)Nc1c([N+](=O)[O-])cc(C)cc1[N+](=O)[O-] (stereo not given),i,-1,-1,0,i,-1,nt,nt,nt,nt,
C=CCSc1nc2ccccc2n1C(=O)/C=C/c1cc(OC)c(OC)c(OC)c1,i,46*,57,1,i,-5,69,-1,17*,71*,
COCC1CCCCN1C(=O)c1cc(COc2ccc3ncccc3c2)on1 (stereo not given),i,44*,104*,6,i,25*,91*,76*,6,57*,GalR3 conf=93*;CNG parental=0
COc1cc(NC(=O)Cc2nn(C)c(=O)c3ccccc23)cc(OC)c1,i,37,14,1,i,5,nt,nt,nt,nt,
COc1cccc(CNC(=O)[C@@H]2CCCN2C(=O)[C@H]2CCCCN2C(=O)c2cccc3ccccc23)c1,nt,nt,86*,nt,nt,nt,81*,63,nt,nt,
COc1ccc(CN(C)c2ccc(S(=O)(=O)N3CCN(C)CC3)cc2[N+](=O)[O-])cc1OC,nt,70*,94*,3,nt,103*,96*,85*,-1,67*,GalR3 conf=127*;CNG parental=0
Cc1csc(NC(=O)Cc2nn(C)c(=O)c3ccccc23)n1,i,45*,68,2,i,-3,65,54,-4,25,
CCc1ccc(-c2nc(CSCC(=O)NCc3ccco3)c(C)o2)cc1,nt,77*,101*,nt,nt,-2,96*,96*,8,20,
Cc1ccc(S(=O)(=O)c2c(C)c(C)c(C)[nH]c2=O)cc1,i,18,5,0,i,-11,nt,nt,nt,nt,
N#CC(C#N)=C1c2cc(S(N)(=O)=O)ccc2-c2ccc(S(N)(=O)=O)cc21,nt,-9,-2,nt,nt,-2,nt,nt,nt,nt,
Cn1nc(CC(=O)Nc2ccc3c(c2)OCCO3)c2ccccc2c1=O,i,68*,98*,1,i,100*,92*,73*,-2,53*,GalR3 conf=106*;CNG parental=0
O=C(N/C(=C\c1ccccc1)C(=O)N1CCOCC1)c1ccccc1Cl,i,1,-10,5,i,5,nt,nt,nt,nt,
Cc1cc(Cl)ccc1C(O)c1ncc(-c2ccc(F)cc2)[nH]1 (stereo not given),nt,nt,59,nt,nt,nt,6,32,nt,nt,
c1ccc2c(c1)OCC(CNc1ncnc3sccc13)O2 (stereo not given),i,78*,84*,2,i,97*,97*,87*,-17,58*,GalR3 conf=105*;CNG parental=0
COc1ccc(CNC(=O)c2cccc(S(=O)(=O)N3CCCCC3)c2)cc1OC,nt,64*,55,3,nt,6,59,57,3,45*,
SMILES,CHT block,COUP-TFII inh,NR2E3 ag-1,NR2E3 ag-2,CHT allo act,GalR3 antagonist,NR2E3 ag conf,VP16 counter,Gal4-VP16 ctr,COUP-TFII conf,others
C1=C(CCNc2ncnc3c2[nH]c2ccccc23)CCCC1,i,67*,74*,0,i,84*,97*,81*,-86,48*,GalR3 conf=98*;CNG parental=1.4*
CCC(=O)N(CCC(c1ccco1)C(C)C)Cc1ccccc1 (stereo not given),i,0,22,-6,i,-1,nt,nt,nt,nt,
Cc1ccccc1-n1cnc2cc(NCc3cccs3)ccc21,i,-3,-40,5,i,-3,nt,nt,nt,nt,
COc1ccc(C(=O)Nc2nnc(Cc3cccs3)s2)cc1OC,i,-4,63,12,i,0,62,23,nt,nt,
C#CCN1CC(N(C)CCOC(=O)c2cccs2)CS1(=O)=O (stereo not given),nt,-30,nt,nt,nt,nt,nt,nt,nt,nt,
O=C(c1ccccc1)c1nn(-c2ccc(Cl)cc2)c(=O)cc1C(F)(F)F,i,40*,108*,8,i,2,93*,67,50*,62*,
CC1CCCC=CC2CC(OC(=O)CN(C)C)CC2C(O)C=CC(=O)O1 (stereo not given),nt,51*,68,nt,nt,0,98*,67,16*,16,
